Results as given in ChEMBL document CHEMBL4145686, “Discovery of a Potent and Selective Steroidal Glucocorticoid Receptor Antagonist (ORIC-101)” (J Med Chem, 2018).

Legend:
[1] = AUC in mouse at 5 mg/kg, po; type: ADME, organism-based; conditions: in vivo
Glucocorticoid receptor [2] = target: T1, Glucocorticoid receptor (Sus scrofa, UniProt Q9N1U3); assay: Antagonist activity at GR in mini pig PBMC assessed as reduction in dexamethasone-induced FKBP5 gene expression incubated for 24 hrs by RT-qPCR method; type: cell-based
T1 sequence (Q9N1U3 whole entry): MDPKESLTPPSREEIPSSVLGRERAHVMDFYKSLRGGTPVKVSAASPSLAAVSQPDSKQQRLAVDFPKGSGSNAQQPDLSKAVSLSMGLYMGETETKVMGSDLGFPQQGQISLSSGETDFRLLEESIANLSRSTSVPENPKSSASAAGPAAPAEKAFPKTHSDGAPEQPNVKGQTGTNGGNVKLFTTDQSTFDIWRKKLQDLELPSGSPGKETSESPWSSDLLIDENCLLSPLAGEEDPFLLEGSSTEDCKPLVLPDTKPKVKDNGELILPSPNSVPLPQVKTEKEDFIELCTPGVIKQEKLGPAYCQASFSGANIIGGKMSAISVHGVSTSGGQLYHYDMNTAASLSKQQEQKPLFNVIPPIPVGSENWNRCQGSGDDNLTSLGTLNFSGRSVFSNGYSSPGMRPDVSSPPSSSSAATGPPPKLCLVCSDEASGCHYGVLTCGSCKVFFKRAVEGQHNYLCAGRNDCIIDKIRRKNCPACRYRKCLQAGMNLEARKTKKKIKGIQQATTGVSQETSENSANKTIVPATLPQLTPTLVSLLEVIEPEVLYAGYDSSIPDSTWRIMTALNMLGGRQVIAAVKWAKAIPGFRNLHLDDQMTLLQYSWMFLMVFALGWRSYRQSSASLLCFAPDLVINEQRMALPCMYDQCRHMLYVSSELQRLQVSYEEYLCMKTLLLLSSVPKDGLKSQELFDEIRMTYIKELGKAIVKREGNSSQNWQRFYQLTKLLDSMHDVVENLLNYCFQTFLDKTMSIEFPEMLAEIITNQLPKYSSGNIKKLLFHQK

[3] = Antagonist activity at GR in monkey PBMC assessed as reduction in dexamethasone-induced FKBP5 gene expression incubated for 6 hrs by RT-qPCR method; type: cell-based; conditions: Macaca mulatta
Glucocorticoid receptor [4] = target: T2, Glucocorticoid receptor (Homo sapiens, UniProt P04150); assay: Antagonist activity at GR in human OVCAR5 assessed as reduction in dexamethasone-induced GILZ gene expression incubated for 24 hrs by RT-qPCR method
T2 sequence (P04150 whole entry): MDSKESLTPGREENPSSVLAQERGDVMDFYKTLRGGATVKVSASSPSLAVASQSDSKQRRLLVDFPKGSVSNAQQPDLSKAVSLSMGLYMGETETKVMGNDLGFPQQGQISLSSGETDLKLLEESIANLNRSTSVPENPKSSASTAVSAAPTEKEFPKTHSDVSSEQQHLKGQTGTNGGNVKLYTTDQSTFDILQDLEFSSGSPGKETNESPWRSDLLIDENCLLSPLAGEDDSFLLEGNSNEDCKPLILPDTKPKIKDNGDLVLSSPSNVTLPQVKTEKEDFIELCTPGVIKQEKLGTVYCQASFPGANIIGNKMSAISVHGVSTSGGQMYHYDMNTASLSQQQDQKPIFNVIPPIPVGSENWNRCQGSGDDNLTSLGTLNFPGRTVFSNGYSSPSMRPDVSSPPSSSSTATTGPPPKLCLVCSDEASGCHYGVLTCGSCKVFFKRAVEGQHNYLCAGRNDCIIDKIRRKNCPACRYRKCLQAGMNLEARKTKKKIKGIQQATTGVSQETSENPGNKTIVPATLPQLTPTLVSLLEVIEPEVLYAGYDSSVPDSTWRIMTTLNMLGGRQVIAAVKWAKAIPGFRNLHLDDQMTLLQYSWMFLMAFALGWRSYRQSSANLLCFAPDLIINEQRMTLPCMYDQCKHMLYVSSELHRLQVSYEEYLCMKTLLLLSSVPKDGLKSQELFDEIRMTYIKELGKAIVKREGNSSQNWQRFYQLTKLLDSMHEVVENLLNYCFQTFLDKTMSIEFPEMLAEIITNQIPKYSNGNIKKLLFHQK

Cytochrome P450 2C9 = Cytochrome P450 2C9 (Homo sapiens, UniProt P11712); assay: Inhibition of CYP2C9 (unknown origin) using […] as substrate; type: ADME
Mus musculus = assay: In-vivo antagonist activity at GR in nude mouse xenografted with human OVCAR5 cells assessed as reduction in dexamethasone-induced FKBP5 gene expression at 25 to 75 mg/kg, po dosed as gavage and measured after 6 hrs by RT-qPCR method; type: functional, organism-based
In short: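 OVCAR5 xenograft mice received dexamethasone 0.5 mg/kg by intraperitoneal injection with or without a single oral gavage dose of the antagonist at 25, 50 or 75 mg/kg. Tumors and plasma collected 6 h later. Tumor FKBP5 mRNA measured by RT-qPCR. Unbound plasma concentration of the antagonist determined, n = 4 mice per group. FKBP5 effects tested by one-way ANOVA with Dunnett's test versus the vehicle group.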

Cytochrome P450 3A4 = Cytochrome P450 3A4 (Homo sapiens, UniProt P08684); assay: Inhibition of CYP3A4 (unknown origin) using midazolam as substrate; type: ADME
[5] = Half life in rat at 0.5 mg/kg, iv; type: ADME, organism-based; conditions: in vivo

Sequence of Cytochrome P450 2C9 (P11712 whole entry): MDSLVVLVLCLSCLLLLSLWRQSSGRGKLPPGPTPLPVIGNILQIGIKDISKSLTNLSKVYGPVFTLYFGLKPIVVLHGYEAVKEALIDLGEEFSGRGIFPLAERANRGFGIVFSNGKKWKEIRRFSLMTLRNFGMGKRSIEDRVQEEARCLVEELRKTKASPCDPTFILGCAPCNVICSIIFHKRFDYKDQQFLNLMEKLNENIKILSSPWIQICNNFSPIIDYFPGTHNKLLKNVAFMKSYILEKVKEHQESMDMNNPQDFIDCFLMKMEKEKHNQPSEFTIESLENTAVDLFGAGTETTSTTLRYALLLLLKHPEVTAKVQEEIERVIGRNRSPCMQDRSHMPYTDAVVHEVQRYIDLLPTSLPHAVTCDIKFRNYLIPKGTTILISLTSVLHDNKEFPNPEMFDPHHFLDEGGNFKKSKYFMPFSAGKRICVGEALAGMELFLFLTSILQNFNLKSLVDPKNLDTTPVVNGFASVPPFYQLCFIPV
Sequence of Cytochrome P450 3A4 (P08684 whole entry): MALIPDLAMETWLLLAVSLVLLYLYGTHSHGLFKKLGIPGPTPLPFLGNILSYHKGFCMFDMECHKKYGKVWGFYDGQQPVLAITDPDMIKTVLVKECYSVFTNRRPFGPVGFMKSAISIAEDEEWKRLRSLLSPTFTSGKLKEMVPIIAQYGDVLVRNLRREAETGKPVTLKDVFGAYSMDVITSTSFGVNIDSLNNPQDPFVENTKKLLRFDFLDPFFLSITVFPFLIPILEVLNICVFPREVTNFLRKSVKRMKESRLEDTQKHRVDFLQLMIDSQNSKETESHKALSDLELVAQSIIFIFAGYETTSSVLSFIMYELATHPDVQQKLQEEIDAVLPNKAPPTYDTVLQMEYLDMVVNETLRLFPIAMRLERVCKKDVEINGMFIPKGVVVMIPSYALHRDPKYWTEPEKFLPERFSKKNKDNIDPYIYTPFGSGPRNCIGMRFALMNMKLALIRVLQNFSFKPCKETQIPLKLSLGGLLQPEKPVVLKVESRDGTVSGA

CC(C)N(C)c1ccc([C@H]2C[C@@]3(C)[C@@H](CC[C@@]3(O)C#CC(C)(C)C)[C@@H]3CCC4=CC(=O)CC[C@@H]4[C@H]32)cc1
AUC [1]: 644 ng·h/mL | IC50 (Glucocorticoid receptor [2]): 39.3 nM | IC50 [3]: 11.1 nM | IC50 (Glucocorticoid receptor [4]): 21.2 nM | IC50 (Cytochrome P450 2C9): > 10000 nM | inhibition (Mus musculus): Dose-dependent effect | IC50 (Cytochrome P450 3A4): 1600 nM | half-life [5]: 4.4 h
